TAAR1 antagonist – human TAAR1 antagonism; Q96RJ0; CHO RD-HGA16 TAAR1, Fluo-8 calcium fluorescence, antagonist; inhibition, % at 3 µM; hit rate 1.5% among 360,000; AID 624466;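 active = inhibition above a per-plate cutoff, the mean inhibition of test compounds on that plate plus 3 SD, cut at about 49% in these data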
Target sequence (Q96RJ0 whole entry, looked up): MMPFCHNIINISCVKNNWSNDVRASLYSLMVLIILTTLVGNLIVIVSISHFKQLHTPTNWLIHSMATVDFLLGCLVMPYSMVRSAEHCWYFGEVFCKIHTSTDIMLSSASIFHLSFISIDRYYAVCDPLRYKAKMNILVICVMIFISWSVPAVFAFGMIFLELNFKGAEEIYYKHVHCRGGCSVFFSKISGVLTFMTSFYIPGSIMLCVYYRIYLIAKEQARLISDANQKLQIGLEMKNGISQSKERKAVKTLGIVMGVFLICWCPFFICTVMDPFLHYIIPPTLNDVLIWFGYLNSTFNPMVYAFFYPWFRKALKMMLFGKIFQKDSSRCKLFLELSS
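Material: RD-HGA16 CHO cells with stable hTAAR1 and Gα16; Dosing: single nominal final test compound concentration of 3 µM; Schedule: seeding 17-24 h prior, 75-min 37 °C, 30-min RT dye loading; Detection: kinetic Fluo-8 calcium fluorescence measurement; Measure: % inhibition from peak post-agonist over basal fluorescence ratio; Benchmarks: vehicle and agonist controls.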
OXTR potentiate – human OXTR potentiation. hit rate 0.061% among 320,000. activation, % at 3 µM. CHO-OTR cells, Fluo-8 calcium fluorescence, potentiator mode; 0% = oxytocin EC15, 100% = EC100. AID 2445. P30559;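 active = activation above that plate's cutoff, the mean activation of tested compounds plus 3 SD, cut at about 6.6% in these data, passing the limit was not always enough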
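Material: human OTR in CHO cells. Compound: 3.0 µM, one dose. Timing: compound 6 min at room temperature before oxytocin, 100 s read. Evaluation: % activation of max/min ratio relative to oxytocin controls. Replication: single well per compound, singlicate. Signal: Fluo-8 calcium dye fluorescence.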
V1aR counter – V1a receptor agonism, counter-screen for OXTR agonists; CHO-V1R cells, Fluo-8 calcium fluorescence, agonist mode; 0% DMSO, 100% 3 nM vasopressin; activation, % at 3 µM; P37288; hit rate 0.25% among 320,000;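 active = activation above the mean activation of all tested compounds plus 3 SD, per screening run, cut at about 20% in these data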;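 note: signal is peak over basal fluorescence ratio across a 100 second FLIPR read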
Target sequence (P37288 whole entry, looked up): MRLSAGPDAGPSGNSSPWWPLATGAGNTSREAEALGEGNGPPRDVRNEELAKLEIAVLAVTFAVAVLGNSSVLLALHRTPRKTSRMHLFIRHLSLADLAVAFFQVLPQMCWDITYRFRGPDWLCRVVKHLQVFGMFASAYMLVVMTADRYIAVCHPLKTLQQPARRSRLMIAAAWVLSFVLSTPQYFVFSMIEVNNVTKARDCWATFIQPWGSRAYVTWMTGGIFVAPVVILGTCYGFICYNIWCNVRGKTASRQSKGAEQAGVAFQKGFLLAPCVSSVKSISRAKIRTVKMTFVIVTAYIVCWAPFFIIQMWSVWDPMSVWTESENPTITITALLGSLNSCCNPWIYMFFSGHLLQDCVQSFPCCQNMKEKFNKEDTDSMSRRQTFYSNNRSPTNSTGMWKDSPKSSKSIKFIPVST
OXTR agonist – activates the human oxytocin receptor | P30559 | CHO-OTR cells, Fluo-8 calcium fluorescence; normalized: DMSO 0%, oxytocin 100% | activation, % at 3 µM | hit rate 0.32% among 320,000;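 active = activation above the mean of all tested compounds plus 3 SD, cutoff set per screening run, cut at about 20% in these data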;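 note: peak over basal fluorescence ratio from a 100 s FLIPR kinetic read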
TAAR1 ag – agonists of human TAAR1; CHO RD-HGA16 TAAR1, Fluo-8 calcium fluorescence; vehicle wells 0%, saturating PEA agonist 100%; activation, % at 3 µM; hit rate 0.99% among 360,000; AID 624467;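 active = activation above the mean activation of all test compounds in the run plus 3 SD, cut at about 38% in these data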
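Repeats: no replicates (n 1) | Material: CHO-derived RD-HGA16 cells with stable Gα16 and human TAAR1 | Technique: Kinetic Fluo-8 calcium fluorescence | Schedule: 17-24 h seeding, 75 min 37 °C dye, 30 min RT | Evaluation: % activation from peak over basal fluorescence ratio, DMSO-to-PEA scaled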
Each line names hits and unclear results; the compound was inactive in the other large screens. Only some compounds are listed: those with a hit (about 2.3% of all), similar ones and a draw of the others.

C/C(=N\Nc1nc2ccccc2s1)c1ccc(Br)s1	none
N=c1c2c(-c3ccccc3)c(-c3ccccc3)n(Cc3ccco3)c2ncn1Cc1ccccc1	V1aR counter 23, OXTR agonist 21
CCN(CC)c1nc(C=Cc2ccc(N(C)C)cc2)c2nccnc2n1	TAAR1 antagonist 61.7, TAAR1 ag 61.3 (no result: OXTR potentiate, V1aR counter, OXTR agonist)
Oc1nc(Nc2cccc(Cl)c2)sc1/C=C1\C=Nc2ccccc21	TAAR1 antagonist 54
O=C(CN1CCN(CC(=O)c2ccccc2)CC1)c1ccccc1	none (no result: OXTR potentiate, V1aR counter, OXTR agonist)
O=C(CSc1nc2ccc(N3CCOCC3)cc2c(=O)n1CCc1ccccc1)NCC1CCCO1 (centres undefined)	TAAR1 antagonist 52
Cc1ccccc1C1c2[nH]c3ccccc3c2C[C@H]2C(=O)N(c3ccccc3C(=O)NCCN3CCOCC3)C(=O)N12 (some centres undefined)	TAAR1 antagonist 50
O=C(/C=C\c1ccco1)Nc1nc(-c2ccc3ccccc3c2)cs1	TAAR1 antagonist 49
O=C(Nc1ccccc1)N(O)c1ccc(Cl)cc1	TAAR1 ag 38
CCCCC[C@H](C)N1C[C@@H](COCc2ccccc2)Oc2cc(N3CCC[C@H]3C(N)=O)ccc2S1(=O)=O	TAAR1 ag 39 (no result: OXTR potentiate, V1aR counter, OXTR agonist)
CNC(=O)c1ccc(NC(=O)c2ccc3c(=O)n4c(nc3c2)CCC4)cc1	TAAR1 antagonist 53
C=C1CC(Cn2cc(Br)c(=O)[nH]c2=O)(c2ccc(-c3ccccc3)cc2)OC1=O (centres undefined)	TAAR1 antagonist 67.8 (no result: OXTR potentiate, V1aR counter, OXTR agonist)
CCC(=O)NC(=S)NNC(=O)c1ccc(OC)cc1	none
CCn1c(N2CCN(S(=O)(=O)c3ccc(Cl)cc3)CC2)nc2ccccc21	TAAR1 antagonist 72
N#C/C(=C/c1ccc(-c2ccc(S(N)(=O)=O)cc2)o1)c1nc2ccccc2s1	V1aR counter 51, OXTR agonist 38
Nc1[nH]c(C(=O)c2ccccc2)c(-c2ccc(Cl)cc2)c1C(=O)c1c[nH]c2ccc(Br)cc12	none (no result: OXTR potentiate, V1aR counter, OXTR agonist)
CC1(C)CCC(=O)N2CC[C@H]3C[C@H](OC(=O)Nc4ccc5c(c4)OCO5)C[C@@H]1[C@H]32	none
O=[N+]([O-])c1cc(Cl)c(O)c2ncccc12	none (no result: OXTR potentiate, V1aR counter, OXTR agonist)
CCCCNc1cc(C)nc(NCc2ccccc2)n1	V1aR counter 26.6, OXTR agonist 30.1 (no result: TAAR1 antagonist, TAAR1 ag)
Cc1ccc(SCC(=O)Nc2ccc(N3CCOCC3)cc2)cc1C	none
COc1ccc(C2=Nn3c(nnc3-c3ccccc3F)SC2)cc1OCC1CC1	TAAR1 antagonist 52
COC(=O)c1cc(NC(=O)Nc2ccccc2)ccc1Cl	TAAR1 antagonist 54
Cc1nn(Cc2cccc(F)c2)c(C)c1NC(=O)c1ccc(COc2ccccc2Cl)cc1	TAAR1 antagonist 101.4
Cc1ccccc1S(=O)(=O)Cc1ccc(C(=O)N2CCN(c3ncccn3)CC2)o1	none
Cn1cnc([N+](=O)[O-])c1Sc1nnc(-c2ccccc2)c(-c2ccccc2)n1	none (no result: OXTR potentiate, V1aR counter, OXTR agonist)
CC(C)Cc1ccc(C(C)CC2=CCC(CN(C)C)C2=O)cc1 (centres undefined)	TAAR1 antagonist 50.7 (no result: OXTR potentiate, V1aR counter, OXTR agonist)
NNC(=O)c1ccc2c(c1)S(=O)(=O)NNC2=O	none
CC(=O)c1ccc(S(=O)(=O)Nc2ccccc2C(=O)NC2CC2)cc1	none
COc1ccc(/C=N\NC(=O)c2ccc(F)cc2)cc1COc1cc(F)ccc1[N+](=O)[O-]	TAAR1 antagonist 53 (no result: OXTR potentiate, V1aR counter, OXTR agonist)
CCCOc1ccccc1OCC(=O)Nc1ccc(S(=O)(=O)N2CCCCC2)cc1	none
CCOc1ccccc1NC(=O)c1ccc2c(O)c(S(=O)(=O)c3ccccc3)c(=O)[nH]c2c1	none (no result: OXTR potentiate, V1aR counter, OXTR agonist)
C=CCNC(=O)c1cccc2c1C(=O)c1ccc(N3CCCC3)cc1S2(=O)=O	none
O=C(CSc1nc2ccc([N+](=O)[O-])cc2[nH]1)c1ccc2ccccc2c1	TAAR1 antagonist 52.4
Cc1ccc(NC(=O)NCC2CCN(Cc3cccc(Cl)c3)CC2)cc1Cl	TAAR1 ag 42
COc1ccc(-c2ccc(C(=O)Nc3ccc(Cl)cc3)c3occc23)c(C)c1	none (no result: OXTR potentiate, V1aR counter, OXTR agonist)
O=S(=O)(c1ccccc1)N1CCN(Cc2c(O)ccc3ccccc23)CC1	TAAR1 antagonist 51
CC(C)C(=O)NCCCc1ccccc1	none
O=C(Nc1ccc(Cl)cc1)Nc1ccc(Cl)c(Cl)c1	TAAR1 antagonist 65.6
C#CCNC(=O)C1=C[C@H](c2cn(C(C)=O)c3ccccc23)[C@@H](CCCO)[C@H](OCC)O1	none
COc1ccc(OC)c(-c2csc(NC(=O)CSc3ccc([N+](=O)[O-])cc3)n2)c1	TAAR1 antagonist 49
COc1cc(-c2cc(C(=O)Nc3cc(S(=O)(=O)N4CCOCC4)ccc3C)c3ccccc3n2)cc(OC)c1OC	TAAR1 antagonist 49 (no result: OXTR potentiate, V1aR counter, OXTR agonist)
Cc1nn(Cc2c(F)c(F)c(F)c(F)c2F)c(C)c1NC(=O)c1cccc(COc2ccccc2Cl)c1	none
CC(=O)N1CCOc2ccc(S(=O)(=O)NCCc3cccc(C)c3)cc21	TAAR1 ag 47
O=C(Nc1ccc(/C=C/c2nc3ccccc3o2)cc1)c1c(F)cccc1F	TAAR1 antagonist 52.7
CSc1nc2nccc(-c3ccc(-c4ccccc4)cc3)n2n1	none
COc1ccc(/C=C2\SC(=O)NC2=S)cc1OC	V1aR counter 36.1, OXTR agonist 29.3
CCOc1ccc(NC(=O)/C(C#N)=C\c2ccc(N3CCCC3)c(C)c2)cc1	none (no result: OXTR potentiate, V1aR counter, OXTR agonist)
O=C(Nn1c(O)c(C=C2N=c3ccccc3=N2)sc1=S)c1cccc(Cl)c1	TAAR1 antagonist 52
O=C(CCN1CCOCC1)c1ccc2c(c1)OCCO2	none
CC(C)CCN1C(=O)c2ccccc2C1c1nnnn1Cc1ccccc1 (centres undefined)	none (no result: OXTR potentiate, V1aR counter, OXTR agonist)
CC(C)c1c(C(=O)N/N=C/C=C/c2ccccc2)nnn1-c1nonc1N	TAAR1 ag 42
CCOc1cccc(-c2cnc3cccnn23)c1	none (no result: OXTR potentiate, V1aR counter, OXTR agonist)
Cc1ccc(C)c(-n2sc3ccc(F)cc3c2=O)c1	TAAR1 antagonist 51, TAAR1 ag 45
CCC(C)(C)NC(=O)C1CCCN(S(=O)(=O)c2ccc3c(c2)CC(C)N3C(=O)C2CC2)C1 (centres undefined)	none
CNC(=O)CSc1cnc2ccccc2n1	none
Cc1cc(C)cc(NC(=S)N(Cc2cccc(Br)c2)CC2CCC(C(=O)O)CC2)c1 (centres undefined)	none
COc1ccc(-n2c(O)c(/C=N/NS(=O)(=O)c3ccc(C)c([N+](=O)[O-])c3)c3ccccc3c2=O)cc1OC	TAAR1 ag 42
O=C(Nc1ccc(-c2csc(Nc3ccc(Cl)cc3)n2)cc1)c1ccccc1	TAAR1 antagonist 51
Cc1nn(C)c(Cl)c1CN1CCN(CC(C)C)C(CCO)C1 (centres undefined)	none
CCn1nc(C(C)C)cc1C(=O)N1CCCC(CO)(Cc2ccc(F)cc2F)C1 (centres undefined)	none
O=C(CN1CCC(C(=O)c2ccc3c(c2)OCCO3)CC1)NCc1ccccc1	none

Assay outcomes deposited in PubChem by The Scripps Research Institute Molecular Screening Center.
